Screens from PubChem.
This is a sample that favours compounds with a hit; in the whole collection about 3.7% have one here.
Kir21 inh = blocks the mouse Kir2.1 inward-rectifier potassium channel. P35561. HEK293-Kir2.1, FluxOR thallium flux fluorescence; stronger effect = lower value. B-score at 10 µM. actives 0.85% (n = 310,000);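 active means fluorescence ratio B-score at or below minus 3 SD of library scores, with starting-brightness B-score within 2 SD, cut at about -4.2 in these data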;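 further: channel flux triggered by added potassium and thallium sulfate stimulus; B-score of peak minus minimum fluorescence over baseline after thallium stimulus; more negative B-score means stronger Kir2.1 block with less thallium influx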
KCNQ1 inh = blocks the human KCNQ1 potassium channel | AID 2642 | actives 1.3% (n = 310,000) | B-score at 10 µM | CHO-K1 KCNQ1, FluxOR thallium flux fluorescence; stronger effect = higher value;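 active means compounds whose thallium flux B-score, printed positive for inhibition, exceeds three library SD while starting fluorescence stays within three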;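 further: channel opened by potassium depolarization with thallium stimulus after 20 min compound exposure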
KCNK3 block = human KCNK3 channel inhibition, primary screen. B-score at 10 µM. CHO-KCNK3 thallium flux, FluxOR fluorescence; stronger effect = lower value. actives 0.84% (n = 340,000). O14649;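 active means B-score under library mean minus 4 SD, starting fluorescence ratio at most library mean plus 5 SD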;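 further: more negative B-score means stronger inhibition of thallium flux through KCNK3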
Target sequence (O14649 whole entry, looked up): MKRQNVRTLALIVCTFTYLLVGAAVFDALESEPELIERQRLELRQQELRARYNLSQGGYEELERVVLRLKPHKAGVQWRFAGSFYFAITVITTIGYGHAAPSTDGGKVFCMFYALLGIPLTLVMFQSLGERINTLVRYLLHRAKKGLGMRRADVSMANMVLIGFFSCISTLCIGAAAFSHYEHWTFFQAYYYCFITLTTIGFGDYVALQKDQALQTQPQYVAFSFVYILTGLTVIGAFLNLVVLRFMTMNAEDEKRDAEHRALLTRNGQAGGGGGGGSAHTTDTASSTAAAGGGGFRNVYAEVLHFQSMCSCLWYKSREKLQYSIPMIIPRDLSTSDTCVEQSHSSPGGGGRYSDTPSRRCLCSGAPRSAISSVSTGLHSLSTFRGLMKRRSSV
KCNK9 block = blocks the human KCNK9 two-pore domain potassium channel; Q9NPC2; HEK293 KCNK9, FluxOR thallium flux fluorescence; stronger effect = lower value; B-score at 10 µM; actives 1.2% (n = 310,000);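 active means ratio B-score over 3 SD below the library mean, with starting fluorescence within 5 SD of its mean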;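 further: negative B-score means less thallium flux so channel inhibition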
Target sequence (Q9NPC2 whole entry, looked up, the tested form may be a part): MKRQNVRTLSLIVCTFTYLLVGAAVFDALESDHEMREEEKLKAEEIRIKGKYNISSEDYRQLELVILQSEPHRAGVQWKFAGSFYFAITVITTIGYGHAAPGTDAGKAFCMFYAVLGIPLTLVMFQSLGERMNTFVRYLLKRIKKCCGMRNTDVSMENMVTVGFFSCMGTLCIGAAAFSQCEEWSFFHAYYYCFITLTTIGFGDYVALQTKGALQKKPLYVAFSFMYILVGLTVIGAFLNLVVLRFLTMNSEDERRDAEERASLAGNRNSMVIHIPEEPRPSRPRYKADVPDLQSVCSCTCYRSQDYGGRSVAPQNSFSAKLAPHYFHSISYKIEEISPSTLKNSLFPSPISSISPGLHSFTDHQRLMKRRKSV
KCNQ1 pot = potentiates or activates the human KCNQ1 potassium channel. P51787. CHO-K1 KCNQ1, thallium flux FluxOR fluorescence; stronger effect = higher value. B-score at 10 µM. actives 0.35% (n = 310,000). AID 2648;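 active means fluorescence ratio B-score, a plate-corrected score, at least three library SD, with initial intensity B-score within 5 SD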
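assay system = KCNQ1-transfected CHO-K1 cells | medium = assay buffer with matched DMSO | probe or stimulus = depolarizing K+/Tl+ stimulus, K2SO4 and Tl2SO4 each 12.5 mM in 5x stock | dosing = single dose | incubation = dye 90 min, compound 20 min, room temperature | detection = kinetic FluxOR fluorescence, 10 s baseline plus 110 s post-stimulus | evaluation = ratio B score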
hERG protect = shields human hERG channel from block by proarrhythmic agents. Q12809. CHO-hERG, FluxOR thallium flux, dofetilide IC70 present. AID 1511. actives 0.51% (n = 310,000). activation (rescue from dofetilide block), less the hit threshold, % at 10 µM;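 active means activation above the mean of controls blocked by dofetilide plus 5 SD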;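 further: thallium influx through hERG after potassium depolarization seen as dye fluorescence rise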
KCNQ1 inh valid = reconfirmed blocker of the human KCNQ1 potassium channel | shares compounds with KCNQ1 inh | KCNQ1 cell line, FluxOR thallium flux fluorescence | actives 93% (n = 1,600) | inhibition, % at 10 µM;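 active means primary screen active, with duplicate mean exceeding buffer control mean plus 3 SD of buffer wells, cut at about 28% in these data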
CHO Tl flux = KCNQ1 inhibitor counter-screen hit in parental CHO cells | fluorescence ratio (Tl flux) at 10 µM | actives 21% (n = 1,600) | parental CHO-K1, FluxOR thallium flux fluorescence ratio; stronger effect = lower value; zero means no signal rise above baseline | shares compounds with KCNQ1 inh;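 active means mean of duplicate thallium-flux fluorescence ratios in parental host cells more than 5 SD below the buffer control mean, cut at about 0.38 in these data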;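 further: ratio is peak minus minimum fluorescence divided by baseline fluorescence; actives read low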
KCNQ1 ephys val = human KCNQ1 inhibition validated by electrophysiology | KCNQ1-CHO cells, automated patch clamp current | actives 20% (n = 490) | shares compounds with KCNQ1 inh | calls only at 10 µM;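 active means KCNQ1 current drop exceeding 3 SD of negative control wells, seen in both duplicate runs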;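 further: steady state current during a 2 s step from -80 to +40 mV; negative values mean current inhibition and positive values mean potentiation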
KCNQ2 spec = selectivity of KCNQ1 inhibitors: inhibition of rat KCNQ2 channel. shares compounds with KCNQ1 inh. KCNQ2 cells, FluxOR thallium flux fluorescence. inhibition, % at 10 µM. actives 71% (n = 1,600);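 active means mean percent inhibition of the KCNQ2 thallium signal more than 5 SD above the buffer-only control wells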;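 further: KCNQ2 expressed in CHO cells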
KCNQ1 KCNE1 spec = KCNQ1 inhibitor that also blocks human KCNQ1/KCNE1 channel. shares compounds with KCNQ1 inh. actives 77% (n = 1,600). inhibition, % at 10 µM. KCNQ1/KCNE1 cells, FluxOR thallium flux fluorescence;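 active means mean percent inhibition of duplicate wells above the buffer-only control mean plus 3 SD of those controls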
KCNK9 inh conf = human KCNK9 inhibitor confirmation | actives 43% (n = 4,900) | shares compounds with KCNK9 block | HEK293 KCNK9 cells, FluxOR thallium flux fluorescence | inhibition, % at 10 µM;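 active means thallium signal inhibited by more than 5 SD of the compound-free buffer control wells, on both duplicate plates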
Kir2-1 spec = tests whether KCNK9 modulators also affect mouse Kir2.1; shares compounds with KCNK9 block; Kir2.1 cells, FluxOR thallium flux fluorescence; inhibition, % at 10 µM; actives 4% (n = 4,900);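 active means thallium signal drop more than 5 SD beyond the mean of the no-compound control wells, seen in both duplicate plates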;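 further: signal is fluorescence rise after thallium addition divided by baseline fluorescence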
HEK293 Tl ctr = non-induced cell nonspecific activity of KCNK9 modulators | actives 40% (n = 4,900) | inhibition, % at 10 µM | shares compounds with KCNK9 block | non-induced KCNK9-HEK293, FluxOR thallium flux | AID 492997;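 active means thallium signal drop beyond 5 SD of the untreated control mean, on both duplicate plates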
KCNK3 confirm = confirmation of human KCNK3 two-pore domain potassium channel inhibitors; CHO-KCNK3 thallium flux, FluxOR fluorescence; 0% buffer, 100% carvedilol maximal block; shares compounds with KCNK3 block; ratio percent of control, % at 10 µM; actives 99% (n = 2,400);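 active means ratio percent of control, averaged over triplicates, above buffer control mean plus 5 SD, cut at about 64% in these data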;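 further: ratio is the fluorescence rise from min to max over baseline after thallium stimulus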
KCNK3 noninduced = counter-screen for KCNK3 inhibitors: effect in non-induced cells; shares compounds with KCNK3 block; non-induced KCNK3 parental cells, FluxOR thallium flux; stronger effect = lower value; thallium flux ratio (lower = more inhibition) at 10 µM; actives 40% (n = 2,400); AID 651747;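 active means thallium flux ratio, averaged over three wells, more than 5 SD below the buffer control mean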;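 further: host cells are CHO cells without KCNK3 induction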
Large screens that a line does not name were inactive (follow-up assays come after a bar, where shown).

CC(C)CN1C(=S)SC(C)(C)C1n1oc(=O)n(-c2ccccc2)c1=O (stereo not drawn)	none | KCNK9 inh conf inactive | Kir2-1 spec inactive | HEK293 Tl ctr inactive
CC(=O)n1c2c(c3ccccc31)OC(N)=C(C#N)C2c1ccc(C(C)C)cc1 (stereo not drawn)	KCNQ1 inh 8, KCNK9 block -9.2 | KCNQ1 inh valid 114 | CHO Tl flux inactive | KCNQ1 ephys val inactive | KCNQ2 spec 101% | KCNQ1 KCNE1 spec 154% | KCNK9 inh conf 33% | Kir2-1 spec inactive | HEK293 Tl ctr 38%
Cc1noc(C)c1CSCC(=O)N(C)CC(=O)Nc1ccccc1Cl	none
Cc1c(N2C(=O)CSC2c2ccc(F)cc2)c(=O)n(-c2ccccc2)n1C (stereo not drawn)	none
CCOc1ccc(CCNC(=O)c2ccc3c(=O)[nH]c4c(C(=O)NC(C)C)sc(=S)n4c3c2)cc1	KCNQ1 inh 15, KCNK3 block -8.97 | KCNQ1 inh valid 156.5 | CHO Tl flux 0.329 | KCNQ2 spec 97.0% | KCNQ1 KCNE1 spec active | KCNK3 confirm 108.3 | KCNK3 noninduced inactive
O=C(Nc1cccnc1)c1cc(-c2cccc(Br)c2)nc2ccccc12	KCNQ1 inh 15, KCNK3 block -12, KCNK9 block -9.2 | KCNQ1 inh valid 148 | CHO Tl flux 0.31 | KCNQ2 spec 130% | KCNQ1 KCNE1 spec 195% | KCNK9 inh conf inactive | Kir2-1 spec inactive | HEK293 Tl ctr 38% | KCNK3 confirm 156 | KCNK3 noninduced 0.1
CCOC(=O)c1cc(C(=O)NN)c(C)nc1C	none
CC(C)Cc1nc(N2CCN(C(=O)c3ccco3)CC2)c(C#N)c2c1CCCC2	KCNQ1 inh 11, KCNK3 block -10.2, KCNK9 block -16 | KCNQ1 inh valid 116.0 | CHO Tl flux 0.318 | KCNQ2 spec 116.7% | KCNQ1 KCNE1 spec inactive | KCNK9 inh conf 34.0% | Kir2-1 spec inactive | HEK293 Tl ctr 28.5% | KCNK3 confirm 66.0 | KCNK3 noninduced inactive
c1ccc(CC2CCN(C3=Nc4cccc5cccc3c45)CC2)cc1	KCNQ1 inh 13, KCNK9 block -9 | KCNQ1 inh valid 150 | CHO Tl flux 0.34 | KCNQ2 spec 121% | KCNQ1 KCNE1 spec 135% | KCNK9 inh conf 36% | Kir2-1 spec 35% | HEK293 Tl ctr 38%
CCOc1ccc(C(=O)Nc2cccc(-c3nc4cccnc4o3)c2)cc1Cl	KCNQ1 inh 9, KCNK3 block -10, KCNK9 block -16.4 | KCNQ1 inh valid 135.0 | CHO Tl flux inactive | KCNQ1 ephys val inactive | KCNQ2 spec 110.3% | KCNQ1 KCNE1 spec 189.5% | KCNK9 inh conf 45.5% | Kir2-1 spec inactive | HEK293 Tl ctr inactive | KCNK3 confirm 125.3 | KCNK3 noninduced inactive
COc1ccc(-c2[nH]c(-c3cc(OC)c4c(c3)OCO4)nc2-c2ccccc2)cc1	KCNQ1 inh 9, KCNK9 block -9 | KCNQ1 inh valid 152 | CHO Tl flux 0.34 | KCNQ2 spec 131% | KCNQ1 KCNE1 spec 186% | KCNK9 inh conf 38% | Kir2-1 spec inactive | HEK293 Tl ctr 32%
Cc1noc(C)c1CSCC(=O)Nc1cc(Cl)ccc1N1CCCCC1	KCNQ1 inh 8 | KCNQ1 inh valid 125 | CHO Tl flux 0.38 | KCNQ2 spec 121% | KCNQ1 KCNE1 spec 174%
Cc1ccc(S(=O)(=O)Nc2ccccc2C(N)=O)cc1	none
O=C(NCCSCc1ccco1)Nc1cc(Cl)cc(Cl)c1	KCNQ1 inh 8, KCNK3 block -13.2, KCNK9 block -8.24 | KCNQ1 inh valid 134.5 | CHO Tl flux inactive | KCNQ1 ephys val inactive | KCNQ2 spec inactive | KCNQ1 KCNE1 spec 91.0% | KCNK9 inh conf 67.5% | Kir2-1 spec inactive | HEK293 Tl ctr 31.5% | KCNK3 confirm 100.3 | KCNK3 noninduced inactive
S=C(Nc1ccc(Cc2ccncc2)cc1)Nc1cccc(Cl)c1	KCNQ1 inh 8 | KCNQ1 inh valid 68 | CHO Tl flux inactive | KCNQ2 spec 86% | KCNQ1 KCNE1 spec 37% | KCNK9 inh conf inactive | Kir2-1 spec inactive | HEK293 Tl ctr inactive
Cc1noc(C)c1S(=O)(=O)Nc1ccc(O)c2c(=O)cc(-c3ccccc3Cl)oc12	none | KCNK9 inh conf inactive | Kir2-1 spec inactive | HEK293 Tl ctr inactive
COc1ccc(-c2[nH]c(-c3ccc(C(=O)O)cc3)nc2-c2ccccc2)cc1	none
Cc1ccc2nc(SCC(=O)Nc3cc([N+](=O)[O-])ccc3F)[nH]c2c1	none
Cc1c(C)n(C(=O)CSc2nc3ccccc3[nH]2)c2ccccc12	KCNQ1 inh 7 | KCNQ1 inh valid 139 | CHO Tl flux inactive | KCNQ1 ephys val inactive | KCNQ2 spec 124% | KCNQ1 KCNE1 spec 190%
COC(=O)/C=C1\SC(N)=NC1=O	none
O=C(CCCOc1ccc(Cl)cc1Cl)N1CCCc2ccccc21	KCNQ1 inh 8, KCNK3 block -11 | KCNQ1 inh valid 112 | CHO Tl flux inactive | KCNQ1 ephys val inactive | KCNQ2 spec 92% | KCNQ1 KCNE1 spec 167% | KCNK9 inh conf inactive | Kir2-1 spec inactive | HEK293 Tl ctr 33% | KCNK3 confirm 122 | KCNK3 noninduced 0.14
